GAA850 FXN act = FXN promoter activators, primary screen, cell-based, luciferase luminescence, HEK293 lucGAA850; activation, % at 6 µM; 360,000 tested, 0.56% active; HEK293 lucGAA850 FXN promoter luciferase reporter, 24 h; percent of 10 µM SAHA response;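 active = activation above the average of all compounds screened plus 3 SD, cutoff fixed separately per campaign, cut at about 7.5% in these data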
HIF act = HIF pathway transcriptional activators, primary screen, cell-based, U2OS HRE-luciferase, luminescence; AID 1910, 2009; 300,000 tested, 0.32% active; U2OS HRE-luciferase reporter; normalized: DMSO 0%, desferrioxamine 100%; activation, % at 7.5 µM (by protocol);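 active = mean activation of at least 10% of the iron chelator positive control signal, with at least half of replicates also reaching 10%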
ABHD5 PLIN5 PPI = ABHD5-PLIN5 interaction inhibitors, primary screen, cell lysate, split luciferase complementation, luminescence; Perilipin-5 (Homo sapiens) + 1-acylglycerol-3-phosphate O-acyltransferase ABHD5 (Homo …; Split G. princeps luciferase complementation, 4 h; inhibition, % at 4 µM; 360,000 tested, 0.78% active;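 active = inhibition above the mean inhibition across every tested compound plus 3 SD, cut at about 22% in these data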
H9c2 TAG inh = inhibitors of triacylglycerol accumulation, primary screen, cell-based, uHTS, fluorescence, H9c2; inhibition, % at 12.5 µM; H9c2 cells, Nile Red lipid (TAG) fluorescence; cells loaded with 200 µM oleic acid; 230,000 tested, 0.66% active;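 active = pattern-corrected inhibition of lipid staining of at least 50% with the nuclear-stain viability signal not falling by more than 50%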
Hsp70 activator = Hsp70 transcriptional activators, primary screen, cell-based, HeLa, Hsp70 promoter luciferase, luminescence, 10 µM; 200,000 tested, 0.04% active; activation, % at 10 µM; HeLa Hsp70 promoter luciferase reporter; scaled: vehicle 0, proteasome-inhibitor control 100%;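 active = activation above the mean across all tested compounds plus 3 SD, cutoff set per campaign, cut at about 5.5% in these data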
Rad51 HR inh = human RAD51 strand exchange inhibitors, primary screen, biochemical, fluorescence; 200,000 tested, 0.085% active; DNA repair protein RAD51 homolog 1 (Homo sapiens), Q06609; hRad51 DNA strand exchange, fluorescence dequenching; inhibition, % at 10 µM;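 active = inhibition above 40% at the single screening dose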
Target sequence (Q06609 whole entry, looked up): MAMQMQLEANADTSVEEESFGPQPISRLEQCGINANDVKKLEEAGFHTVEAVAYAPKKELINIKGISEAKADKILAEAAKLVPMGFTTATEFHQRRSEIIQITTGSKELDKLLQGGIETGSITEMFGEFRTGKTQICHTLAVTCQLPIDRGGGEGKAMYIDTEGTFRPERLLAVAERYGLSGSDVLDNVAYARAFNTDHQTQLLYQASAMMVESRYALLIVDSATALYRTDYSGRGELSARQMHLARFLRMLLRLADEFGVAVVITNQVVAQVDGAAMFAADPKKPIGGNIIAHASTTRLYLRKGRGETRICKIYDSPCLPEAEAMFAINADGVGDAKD
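Assay system: Human Rad51 nucleoprotein filaments preassembled on unlabelled ssDNA | Reagent: Donor/quencher-labelled 47-bp dsDNA substrate | Doses: One concentration, 10 µM final | Times: 37 °C 15-min filament assembly, 30-min compound preincubation, 15-min exchange | Technique: Fluorescein emission 520 nm, excitation 485 nm | Benchmarks: Plate control and blank wells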
TAG conf = triacylglycerol accumulation inhibitors, retest, confirmation, cell-based, single concentration, Nile Red fluorescence, H9c2; shares compounds with H9c2 TAG inh; H9c2 lipid accumulation; cells loaded with 200 µM oleic acid; inhibition, % at 12.5 µM; AID 651629, 2012; 990 tested, 71% active;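 active = mean inhibition across replicates of 40% or more; inactive = mean inhibition below 40%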
Numbers stand for hits; 0 = inactive; - = not tested or not shown. An excerpt weighted towards active compounds, which were near 1.9% of everything screened.

SMILES | GAA850 FXN act | HIF act | ABHD5 PLIN5 PPI | H9c2 TAG inh | Hsp70 activator | Rad51 HR inh | TAG conf
COC(=O)c1ccc(-n2c(C)cc(C(=O)CCl)c2C)cc1 | 0 | 0 | 0 | 0 | 0 | 0 | -
O=c1cc(-c2ccccc2)[nH]c2ccc(F)cc12 | 0 | 0 | 0 | 65.1 | 0 | 0 | 52.4
CC(OC(=O)/C=C/c1cccs1)C(=O)Nc1ccc(S(N)(=O)=O)cc1 (stereo unspecified) | 0 | 0 | 0 | 0 | 0 | 0 | -
CCOCCC(=O)Nc1ccc2c(c1)c(=O)n(C)n2C/C=C/c1ccccc1 | 0 | - | 0 | 53 | - | - | 49
C[C@H](CO)N1C[C@H](C)[C@H](CN(C)S(=O)(=O)c2ccccc2F)OCc2cnnn2CCCC1=O | 0 | - | 0 | 0 | - | - | -
N#C/C(=C\c1cc([N+](=O)[O-])c(N2CCCCC2)cc1N1CCCCC1)c1nn(-c2ccccc2)c(N)c1C#N | 0 | - | 0 | 50.9 | 0 | 0 | 53.4
CN(C)CCCN(C(=O)COc1ccccc1)c1nc2c(F)cccc2s1 | 0 | 0 | 0 | 0 | 0 | 0 | -
COC(=O)C1=C(C)N(Cc2ccccc2)C(=NCc2cc(OC)c(OC)c(OC)c2)N[C@H]1c1ccc(Br)cc1 | 0 | - | 0 | 61.7 | - | - | 62.5
CC(C)OC(=O)c1ccc(N)cc1 | 0 | 0 | 0 | 0 | 0 | 0 | -
CCC(C)(C)NC(=O)C(c1ccc(C)cc1)N(Cc1ccco1)C(=O)CCC(=O)Nc1nccs1 (stereo unspecified) | 0 | 0 | 0 | 66.0 | 0 | 0 | 65.0
Nc1ncnc2c1ncn2C1C=C(CO)C(O)C1O (stereo unspecified) | 0 | - | 0 | 74.8 | - | - | 75.6
CCN(CC)c1ccc(/C=C2\CCC(/C=C(/C#N)C(=O)Nc3ccccc3F)=C2N2CCOCC2)cc1 | 0 | - | 0 | 91 | - | - | 65
N#Cc1cc(C#N)c(SCC(=O)N2CC(=O)Nc3ccccc32)nc1N | 0 | - | 0 | 0 | - | - | -
Nc1ncnc2c1ncn2[C@@H]1O[C@H](CO)C[C@H]1O | 0 | 0 | 0 | 0 | - | 0 | -
Nc1c(C(=O)NC2CCCC2)c2nc3ccccc3nc2n1/N=C/c1cccnc1 | 0 | 0 | 0 | 68.5 | - | - | 72.5
CCc1nnc(NC(=O)CCC(=O)NCCc2ccc(OC)c(OC)c2)s1 | 0 | 0 | 0 | - | 0 | 0 | -
Cc1cc(NC(=O)CSc2nc3ccccc3c(=O)n2C2CCCC2)no1 | 0 | 0 | 0 | 90 | 0 | 0 | 69
COc1ccc(C(C(=O)NC(C)(C)C)N(Cc2ccco2)C(=O)CCC(=O)Nc2cc(C)on2)cc1 (stereo unspecified) | 0 | 0 | 0 | 56.4 | 0 | 0 | 45.6
COc1ccc(OC)c(C(C)NC(=O)C23CC4CC(CC(C4)C2)C3)c1 (stereo unspecified) | 0 | 0 | 0 | 0 | - | - | -
COc1ccc(C(=O)N2CCC(n3nccc3NC(=O)C3CCOC3)CC2)cc1 (stereo unspecified) | 0 | 0 | 0 | 0 | - | - | -
O=C(Nc1scc(-c2ccccc2)c1C(=O)O)c1ccco1 | 0 | 0 | 0 | 0 | 0 | 0 | -
Nc1c(C(=O)NCc2ccccc2)sc2nc(N3CCOCC3)c3c(c12)CCCC3 | 0 | 0 | 0 | 54.5 | 0 | 0 | 41.6
CCOc1cc(CNc2ccc3c(c2)OCCO3)cc(Br)c1OCC | 0 | 0 | 0 | 53 | 0 | 0 | 53
Cc1ccc(CNC(=O)c2ccc(N3CCC4(CC3)CC(c3ccccc3)=NO4)c(NC(=O)c3ccc(Br)cc3)c2)cc1 | 0 | 0 | 0 | 55 | - | - | 56
C/C(=N\Nc1ccc2nncn2n1)c1ccco1 | 0 | 0 | 0 | 0 | - | 0 | -
SMILES | GAA850 FXN act | HIF act | ABHD5 PLIN5 PPI | H9c2 TAG inh | Hsp70 activator | Rad51 HR inh | TAG conf
O=c1[nH]cc(CCc2ccccc2)c(=O)[nH]1 | 0 | - | 0 | 0 | - | - | -
CCOC(=O)C(=Cc1ccc(-c2ccsc2C(=O)OC)o1)C(=O)OCC | 0 | 0 | 0 | - | 0 | 0 | -
CCOC(=O)C1CCCN(C(=O)Cn2cnc3c2c(=O)n(C)c(=O)n3C)C1 (stereo unspecified) | 0 | 0 | 0 | 0 | 0 | 0 | -
CC(NC(=O)C1CCCN1C(=O)c1cccs1)c1ccc(Cl)cc1Cl (stereo unspecified) | 0 | - | 0 | 0 | - | - | -
C#CCN(C[C@H]1[C@H](OC(=O)Nc2cccs2)[C@H](OC(=O)Nc2cccs2)C[C@H]2C(=O)N(c3ccccc3)C(=O)[C@@H]12)S(=O)(=O)c1ccc(C)cc1 | 0 | - | 0 | 0 | - | - | -
CC1CC2(C)Oc3ccccc3CC2C(C)C1CNCCCN(C)C (stereo unspecified) | 0 | 0 | 0 | 82 | 0 | 0 | 44
COc1ccc(-n2ccnc2SCC(=O)NC2CCCC2)c(OC)c1 | 0 | 0 | 0 | 71 | 0 | 0 | 0
Cc1oc2c(c1C(=O)c1ccccc1)C(=O)C(=O)c1ccccc1-2 | 0 | 0 | 0 | 0 | 0 | 0 | -
CCOc1ccc(CC2c3cc(OCC)c(OCC)cc3CCN2C(=O)c2cc(OC)c(OC)c(OC)c2)cc1OCC (stereo unspecified) | 0 | 0 | 0 | 62 | 0 | 0 | 0
C=CCn1cnc2c(c1=O)c1nc3ccccc3nc1n2/N=C/c1cc(OC)c(OC)c(OC)c1 | 0 | 0 | 0 | 78.6 | 0 | 0 | 0
Cc1ccc(Cn2cc(/C=N/NC(=O)Cc3nnc(NC(=O)c4ccc(C)cc4)s3)c3ccccc32)cc1 | 0 | 0 | 0 | 52 | 0 | 0 | 128
COc1ccc2cc([C@H](C)C(=O)O)ccc2c1 | 0 | 0 | 0 | 0 | 0 | 0 | -
CCOc1ccc(CCNC(=O)c2cc3sc(Cl)cc3n2C)cc1OCC | 0 | 0 | 0 | 59.8 | 0 | 0 | 40.7
Cc1ccc2oc(NC3=NC4(CCCC4)C4=C(CCCC4=O)N3)nc2c1 | 0 | - | 0 | 54.6 | - | - | 62.2
O=C(CN1CCOCC1)Nc1nc(-c2ccccc2Cl)cs1 | 0 | 0 | 0 | - | - | - | -
CC(=O)NC(c1ccco1)c1ccc2cccnc2c1O (stereo unspecified) | 0 | 0 | 0 | - | 0 | 0 | -
CN(C)c1ccc(NC(=O)CSc2nc3ccccc3c(=O)n2C2CCCCC2)cc1 | 0 | 0 | 0 | 55 | 0 | 0 | 49
Cc1ccc(S(=O)(=O)CCc2nc3ccccc3[nH]2)cc1C | 0 | 0 | 0 | 0 | 0 | - | -
Nc1ccc2c(c1)C(=O)N(c1cccc3ccccc13)C2=O | 0 | 0 | 0 | - | - | - | -
